*1 amine or outer side, *2 acyl side, *3 side chain or, on linkers, in order; H or OH if unused. Where a SMILES comes first, the peptide text is derived from it. Side-chain parts run from the residue outwards. [ ]: non-standard residue; d: D form. The star is where a group is joined. NMeF = CN[C@@H](Cc1ccccc1)C(=O)O; CO = O=C([*:1])[*:2]; OAll = C=CCO*
What was measured:
Chitinase B = biological target: T1, Chitinase B (Serratia marcescens, UniProt P11797); assay: Displacement of 4-methylumbelliferydiacetyl-chitobiose from Serratia marcescens ChiB
T1 sequence (P11797 whole entry): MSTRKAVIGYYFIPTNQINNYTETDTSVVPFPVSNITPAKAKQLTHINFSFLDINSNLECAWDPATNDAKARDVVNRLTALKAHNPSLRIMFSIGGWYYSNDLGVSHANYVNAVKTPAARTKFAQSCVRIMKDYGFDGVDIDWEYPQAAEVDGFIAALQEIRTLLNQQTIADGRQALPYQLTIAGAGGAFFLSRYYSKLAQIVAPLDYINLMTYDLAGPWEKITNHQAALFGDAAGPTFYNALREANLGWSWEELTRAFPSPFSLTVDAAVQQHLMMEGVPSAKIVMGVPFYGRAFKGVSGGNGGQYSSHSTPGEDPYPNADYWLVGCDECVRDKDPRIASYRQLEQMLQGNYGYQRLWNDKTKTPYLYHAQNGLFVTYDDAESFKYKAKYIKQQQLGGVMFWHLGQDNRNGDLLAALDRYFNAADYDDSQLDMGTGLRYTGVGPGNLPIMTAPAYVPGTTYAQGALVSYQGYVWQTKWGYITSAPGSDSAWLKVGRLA
In short: (§1)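 Crude S. marcescens chitinase diluted in 0.1 M phosphate pH 7.0 (ChiA x10, ChiB x40, ChiC1 x4) was mixed with inhibitor in MeOH, buffer and 80 μM (solution added) 4-MU-(GlcNAc)2, then incubated 5 min. Fluorescence (ex 355/em 460 nm) was read every 60 s. The 4-methylumbelliferone production rate was corrected for each inhibitor's quenching using inhibitor plus 4MU mixtures. IC50 came from sigmoidal dose-response fits.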

Chitinase C1 = biological target: T2, Chitinase C1 (Serratia marcescens, UniProt Q700B8); assay: Displacement of 4-methylumbelliferydiacetyl-chitobiose from Serratia marcescens ChiC; in short: as §1
T2 sequence (Q700B8 whole entry): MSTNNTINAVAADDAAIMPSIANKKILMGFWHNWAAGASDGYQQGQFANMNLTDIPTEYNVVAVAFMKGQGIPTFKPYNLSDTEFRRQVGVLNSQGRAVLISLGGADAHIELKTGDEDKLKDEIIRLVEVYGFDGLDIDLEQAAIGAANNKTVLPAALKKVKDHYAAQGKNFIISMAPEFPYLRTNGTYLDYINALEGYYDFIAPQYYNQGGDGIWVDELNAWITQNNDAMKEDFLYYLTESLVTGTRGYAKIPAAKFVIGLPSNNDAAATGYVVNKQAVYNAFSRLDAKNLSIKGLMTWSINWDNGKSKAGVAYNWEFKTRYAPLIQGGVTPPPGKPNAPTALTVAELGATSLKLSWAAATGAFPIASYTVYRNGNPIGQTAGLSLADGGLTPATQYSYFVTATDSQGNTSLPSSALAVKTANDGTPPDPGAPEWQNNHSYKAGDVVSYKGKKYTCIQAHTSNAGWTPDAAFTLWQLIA

Chitinase A = Chitinase A (Serratia marcescens, UniProt P07254); assay: Displacement of 4-methylumbelliferydiacetyl-chitobiose from Serratia marcescens ChiA; in short: as §1
Chitinase A, sequence (P07254 whole entry): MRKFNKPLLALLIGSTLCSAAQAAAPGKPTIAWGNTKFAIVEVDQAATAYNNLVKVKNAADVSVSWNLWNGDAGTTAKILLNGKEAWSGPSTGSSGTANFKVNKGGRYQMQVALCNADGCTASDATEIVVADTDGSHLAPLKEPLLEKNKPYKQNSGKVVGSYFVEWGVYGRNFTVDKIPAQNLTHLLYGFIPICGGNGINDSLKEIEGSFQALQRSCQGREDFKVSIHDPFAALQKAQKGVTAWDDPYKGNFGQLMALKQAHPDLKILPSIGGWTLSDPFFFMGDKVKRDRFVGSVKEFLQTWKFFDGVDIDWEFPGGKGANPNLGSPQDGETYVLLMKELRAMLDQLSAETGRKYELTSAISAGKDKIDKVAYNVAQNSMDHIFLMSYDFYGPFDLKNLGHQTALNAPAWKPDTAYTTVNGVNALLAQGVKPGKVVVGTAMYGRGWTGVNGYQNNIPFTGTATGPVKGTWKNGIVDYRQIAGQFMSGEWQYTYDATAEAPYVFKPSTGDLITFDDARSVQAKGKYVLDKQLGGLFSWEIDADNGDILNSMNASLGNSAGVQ

Structure (SMILES) | IC50 (Chitinase B) [µM] | IC50 (Chitinase C1) [µM] | IC50 (Chitinase A) [µM]
CNC(=O)NC(=N)NCCC[C@H](NC(C)=O)C(=O)O | 260 | > 30 | 31
CNC(=O)NC(=N)NCCC[C@H](NC(=O)[C@@H](C)NC(=O)[C@H](CC(=O)O)NC(C)=O)C(=O)N(C)[C@@H](Cc1ccccc1)C(=O)O | 30 | > 30 | 8.4
C=CCOC(=O)C[C@H](NC(=O)[C@H](Cc1ccccc1)N(C)C(=O)[C@H](CCCN=C(N)NC(=O)NC)NC(=O)[C@@H](C)NC(=O)[C@H](CC(=O)O)NC(C)=O)C(=O)O | 1 | > 30 | 1.1
CNC(=O)NC(N)=NCCC[C@H](NC(=O)[C@@H](C)NC(C)=O)C(=O)O | 64 | > 30 | 6.6
CNC(=O)NC(N)=NCCC[C@H](NC(=O)[C@@H](C)NC(=O)[C@H](CC(=O)O)NC(C)=O)C(=O)O | 110 | > 30 | 32
CNC(=O)NC(=N)NCCC[C@H](NC(C)=O)C(=O)N(C)[C@@H](Cc1ccccc1)C(=O)O | 3.7 | > 30 | 0.75
C=CCOC(=O)C[C@H](NC(=O)[C@H](Cc1ccccc1)N(C)C(=O)[C@H](CCCNC(=N)NC(=O)NC)NC(=O)[C@@H](C)NC(C)=O)C(=O)O | 0.091 | > 30 | 0.025
CNC(=O)NC(=N)NCCC[C@H](NC(=O)[C@@H](C)NC(C)=O)C(=O)N(C)[C@@H](Cc1ccccc1)C(=O)O | 2.7 | > 30 | 0.09
C=CCOC(=O)C[C@H](NC(=O)[C@H](Cc1ccccc1)N(C)C(=O)[C@H](CCCNC(=N)NC(=O)NC)NC(C)=O)C(=O)O (Ac-Arg([CO-NHMe])-[NMeF]-Asp(OAll)-OH) | 0.13 | > 30 | 0.14
CNC(=O)NC(=N)NCCC[C@@H]1NC(=O)[C@@H](C)NC(=O)C[C@@H](C(=O)O)NC(=O)C[C@@H](C(=O)O)NC(=O)[C@H](Cc2ccccc2)N(C)C1=O [ARGIFIN] | 6.4 | > 30 | 0.025
